23 compounds from ChEMBL document CHEMBL1821679, “Targeting the heat shock protein 90 dimer with dimeric inhibitors” (J Med Chem, 2011) can be followed below.

One assay deals with SK-BR-3. The assay is described as follows: Antiproliferative activity against human SKBR3 cells after 72 hrs by MTS/PMS assay. Type of assay: functional, cell-based. The conditions noted are these: SK-BR-3, 72 h. The method, boiled down:
(§1)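 Cells grown in medium with non-essential amino acids, 2 mM L-glutamine, streptomycin, penicillin and 10% FBS at 37 °C, 5% CO2; seeded 2000/well, attached overnight. Test agent added over a concentration range in DMSO (1% final), 72 h exposure. Viable cells counted by MTS/PMS read-out against 1% DMSO wells as 100% proliferation. IC50 taken as mean ± SD of at least two separate experiments, each in triplicate.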

A further assay has as its system MCF7. The assay is described as follows: Antiproliferative activity against human MCF7 cells after 72 hrs by MTS/PMS assay. Type of assay: functional, cell-based. The conditions noted are these: MCF7, 72 h. The method, boiled down: as §1
Assay [1] has as its target T1, Heat shock protein HSP90 (Homo sapiens) (UniProt P07900+P08238). Briefly: Inhibition of Hsp90 in human MCF7 cells assessed as induction of Akt degradation at 5 fold IC50 after 24 hrs by Western blot method. Type of assay: cell-based. The method, boiled down: (§2)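 MCF-7 cells treated 24 h with compound in DMSO (1% final); geldanamycin 500 nM served as positive control and DMSO as vehicle control. Cells harvested in cold PBS and lysed 1 h on ice in RIPA with 1 mM PMSF, 2 mM orthovanadate and protease inhibitors. Lysates clarified 14,000g, 15 min, 4 °C. Protein (20 µg, BCA) resolved under reducing conditions and blotted on PVDF for Her2, Raf and Akt, with actin as loading control. Detection by HRP secondary antibody and chemiluminescence.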
Background: In western blotting, separated proteins are transferred to a membrane and probed.

Assay [2] in a line: Antiproliferative activity against human PC3MM2 cells after 72 hrs by MTS/PMS assay. Type of assay: functional, cell-based. The conditions noted are these: PC3MM2, 72 h. The method, boiled down: as §1
The target in assay [3] is T1, Heat shock protein HSP90 (Homo sapiens). The assay is described as follows: Inhibition of Hsp90 in human MCF7 cells assessed as induction of Akt degradation at 0.5 fold IC50 after 24 hrs by Western blot method. Type of assay: cell-based. In outline: as §2
For assay [4] the target is unchanged. Briefly: Inhibition of Hsp90 in human MCF7 cells assessed as induction of Her2 degradation at 0.5 fold IC50 after 24 hrs by Western blot method. Type of assay: cell-based. The method, boiled down:
as §2

Assay [5] shares this target. The assay is described as follows: Inhibition of Hsp90 in human MCF7 cells assessed as induction of Her2 degradation at 5 fold IC50 after 24 hrs by Western blot method. Type of assay: cell-based. The method, boiled down: as §2
A further assay relates to A549. Briefly: Antiproliferative activity against human A549 cells after 72 hrs by MTS/PMS assay. Type of assay: functional, cell-based. The conditions noted are these: A549, 72 h. In outline: as §1
The target of assay [6] is T1, Heat shock protein HSP90 (Homo sapiens). The assay is described as follows: Inhibition of Hsp90 in human MCF7 cells assessed as induction of Raf degradation at 5 fold IC50 after 24 hrs by Western blot method. Type of assay: cell-based. The method, boiled down:
as §2

For assay [7] the target is unchanged. The assay is described as follows: Inhibition of Hsp90 in human MCF7 cells assessed as induction of Raf degradation at 0.5 fold IC50 after 24 hrs by Western blot method. Type of assay: cell-based. In outline:
as §2

Another assay relates to HT-29. The assay is described as follows: Antiproliferative activity against human HT-29 cells after 72 hrs by MTS/PMS assay. Type of assay: functional, cell-based. The conditions noted are these: HT-29, 72 h. The method, boiled down:
as §1

Molecules are shown by their SMILES. Calls of active or inactive are those of the source. The calls are words filed in the database; no cut-off is given here.

Regarding `COc1cc2cc(NC(=O)C/C=C/CC(=O)Nc3cc4cc(OC)c(O[C@H]5OC(C)(C)[C@@H](OC)[C@H](O)[C@@H]5O)c(C)c4oc3=O)c(=O)oc2c(C)c1O[C@H]1OC(C)(C)[C@@H](OC)[C@H](O)[C@@H]1O`, the results for the IC50 in the assay on SK-BR-3 and with MCF7 were 106000 nM and 168000 nM, respectively.

For the compound `COc1c(OC2CCN(C)CC2)ccc2cc(NC(=O)CCC/C=C/CCCC(=O)Nc3cc4ccc(OC5CCN(C)CC5)c(OC)c4oc3=O)c(=O)oc12`, the inhibition result in assay [1], in assay [3], in assay [4], in assay [5], in assay [6] and in assay [7] was “Active” in each case. Moreover, the IC50 in assay [2] is 50 nM; with SK-BR-3, 370 nM; with MCF7 it was 880 nM; with A549, 1210 nM.

Regarding `COc1ccc(C(=O)Nc2cc3ccc(OCCCN(C)C)c(C)c3oc2=O)cc1-c1cc(C(=O)Nc2cc3ccc(OCCCN(C)C)c(C)c3oc2=O)ccc1OC`, the IC50 is 52300 nM in assay [2]; 9500 nM with SK-BR-3; 62700 nM in the assay on HT-29; 11700 nM with MCF7; 93400 nM in the assay with A549.

Consider `COc1c(O[C@H]2OC(C)(C)[C@@H](OC)[C@H](O)[C@@H]2O)ccc2cc(NC(=O)CC/C=C/CCC(=O)Nc3cc4ccc(O[C@H]5OC(C)(C)[C@@H](OC)[C@H](O)[C@@H]5O)c(OC)c4oc3=O)c(=O)oc12`, for which the IC50 in the assay with SK-BR-3 is 52000 nM; in the assay with MCF7, more than 100000 nM.

As for `Cc1c(OC2CCN(C)CC2)ccc2cc(NC(=O)CC/C=C\CCC(=O)Nc3cc4ccc(OC5CCN(C)CC5)c(C)c4oc3=O)c(=O)oc12`, the IC50 in assay [2] was 32900 nM; with SK-BR-3, more than 100000 nM; with MCF7, 49900 nM; in the assay on A549, 77600 nM.

Turning to `Cc1c(OC2CCN(C)CC2)ccc2cc(NC(=O)CCCCC(=O)Nc3cc4ccc(OC5CCN(C)CC5)c(C)c4oc3=O)c(=O)oc12`, the IC50 was 1260 nM with SK-BR-3 and 2460 nM with MCF7.

Take `COc1ccc(C(=O)Nc2cc3ccc(OC(C)=O)c(C)c3oc2=O)cc1-c1cc(C(=O)Nc2cc3ccc(OC(C)=O)c(C)c3oc2=O)ccc1OC`: the IC50 was 11800 nM in the assay on SK-BR-3 and more than 100000 nM with MCF7.

On to `COc1cc(C(=O)Nc2cc3ccc(O[C@@H]4OC(C)(C)[C@H](OC)[C@@H](O)[C@H]4O)c(C)c3oc2=O)cc(-c2cc(OC)cc(C(=O)Nc3cc4ccc(O[C@@H]5OC(C)(C)[C@H](OC)[C@@H](O)[C@H]5O)c(C)c4oc3=O)c2)c1`, for which the IC50 in assay [2] came to 12500 nM; in the assay with SK-BR-3, 1950 nM; in the assay with HT-29 it was 11700 nM; with MCF7 it was 1850 nM; in the assay with A549 it was 28900 nM.

Regarding `COc1cc2cc(NC(=O)CC/C=C/CCC(=O)Nc3cc4cc(OC)c(O[C@H]5OC(C)(C)[C@@H](OC)[C@H](O)[C@@H]5O)c(C)c4oc3=O)c(=O)oc2c(C)c1O[C@H]1OC(C)(C)[C@@H](OC)[C@H](O)[C@@H]1O`, the IC50 with SK-BR-3 is 4100 nM; with MCF7 it was 2610 nM.

Regarding `COc1ccc(C(=O)Nc2cc3ccc(OC4CCN(C)CC4)c(C)c3oc2=O)cc1-c1cc(C(=O)Nc2cc3ccc(OC4CCN(C)CC4)c(C)c3oc2=O)ccc1OC`, the IC50 in the assay on SK-BR-3 was determined as 4980 nM; with MCF7, 14200 nM.

With `CO[C@H]1[C@H](O)[C@H](O)[C@@H](Oc2ccc3cc(NC(=O)CC/C=C/CCC(=O)Nc4cc5ccc(O[C@H]6OC(C)(C)[C@@H](OC)[C@H](O)[C@@H]6O)c(C)c5oc4=O)c(=O)oc3c2C)OC1(C)C`, the IC50 is 1500 nM in the assay with SK-BR-3 and 3900 nM with MCF7.

`CO[C@@H]1[C@@H](O)[C@@H](O)[C@H](Oc2ccc3cc(NC(=O)c4cccc(-c5cccc(C(=O)Nc6cc7ccc(O[C@@H]8OC(C)(C)[C@H](OC)[C@@H](O)[C@H]8O)c(C)c7oc6=O)c5)c4)c(=O)oc3c2C)OC1(C)C`: the IC50 amounted to 860 nM with SK-BR-3 and 1260 nM in the assay with MCF7.

For the compound `COc1c(OC2CCN(C)CC2)ccc2cc(NC(=O)C/C=C/CC(=O)Nc3cc4ccc(OC5CCN(C)CC5)c(OC)c4oc3=O)c(=O)oc12`, the inhibition result in assay [1], in [3], in [4], in assay [5], in assay [6] and in [7] was “Active” each time. Further, the IC50 in assay [2] worked out at 8630 nM; with SK-BR-3, 710 nM; with MCF7, 1460 nM.

As to `COc1ccc(C(=O)Nc2cc3cc(OC)c(O[C@@H]4OC(C)(C)[C@H](OC)[C@@H](O)[C@H]4O)c(C)c3oc2=O)cc1-c1cc(C(=O)Nc2cc3cc(OC)c(O[C@@H]4OC(C)(C)[C@H](OC)[C@@H](O)[C@H]4O)c(C)c3oc2=O)ccc1OC`, the inhibition result in [1], in assay [3], in [4], in [5], in assay [6] and in assay [7] was “Active” in each case. Besides, the IC50 in the assay on SK-BR-3 was 110 nM; with MCF7, 720 nM.

As for `COc1c(OC2CCN(C)CC2)ccc2cc(NC(=O)CC/C=C/CCC(=O)Nc3cc4ccc(OC5CCN(C)CC5)c(OC)c4oc3=O)c(=O)oc12`, the inhibition result in assay [1], in assay [3], in assay [4], in [5], in assay [6] and in [7] was “inactive” in each case. The IC50 in assay [2] was 60 nM; in the assay on SK-BR-3, 2220 nM; with MCF7, 1120 nM; with A549 it was 1220 nM.

As for `COc1c(O[C@H]2OC(C)(C)[C@@H](OC)[C@H](O)[C@@H]2O)ccc2cc(NC(=O)C/C=C/CC(=O)Nc3cc4ccc(O[C@H]5OC(C)(C)[C@@H](OC)[C@H](O)[C@@H]5O)c(OC)c4oc3=O)c(=O)oc12`, the IC50 in the assay with SK-BR-3 and in the assay on MCF7 was more than 100000 nM each time.

Consider `COc1cc2cc(NC(=O)CCC/C=C/CCCC(=O)Nc3cc4cc(OC)c(OC5CCN(C)CC5)c(C)c4oc3=O)c(=O)oc2c(C)c1OC1CCN(C)CC1`, for which the inhibition result in [1], in assay [3], in assay [4], in assay [5], in [6] and in assay [7] was “Active” in each case. Besides, the IC50 was 380 nM in [2], 220 nM in the assay on SK-BR-3, 310 nM in the assay on MCF7 and 37700 nM with A549.

With `COc1cc2cc(NC(=O)CC/C=C/CCC(=O)Nc3cc4cc(OC)c(OC5CCN(C)CC5)c(C)c4oc3=O)c(=O)oc2c(C)c1OC1CCN(C)CC1`, the inhibition entry in assay [1], in assay [3], in assay [4], in assay [5], in [6] and in [7] was “Active” in each case. For the same compound, the IC50 in [2] was found to be 4860 nM; in the assay with SK-BR-3, 1100 nM; in the assay with MCF7, 1310 nM; with A549, 1440 nM.

For the compound `COc1cc2cc(NC(=O)C/C=C/CC(=O)Nc3cc4cc(OC)c(OC5CCN(C)CC5)c(C)c4oc3=O)c(=O)oc2c(C)c1OC1CCN(C)CC1`, the inhibition entry in [1], in assay [3], in assay [4], in assay [5], in [6] and in assay [7] was “Active” throughout. Further, the IC50 turned out to be 170 nM in [2], 270 nM in the assay on SK-BR-3, 560 nM in the assay with MCF7 and 1250 nM with A549.

As to `CO[C@H]1[C@H](O)[C@H](O)[C@@H](Oc2ccc3cc(NC(=O)C/C=C/CC(=O)Nc4cc5ccc(O[C@H]6OC(C)(C)[C@@H](OC)[C@H](O)[C@@H]6O)c(C)c5oc4=O)c(=O)oc3c2C)OC1(C)C`, the concentration for half-maximal inhibition (IC50) in the assay with SK-BR-3 is more than 100000 nM; in the assay on MCF7, 53100 nM.

With `CO[C@H]1[C@H](OC(=O)c2ccc(C)[nH]2)[C@H](O)[C@@H](Oc2ccc3c(O)c(NC(=O)c4c[nH]c(C(=O)Nc5c(O)c6ccc(O[C@H]7OC(C)(C)[C@@H](OC)[C@H](OC(=O)c8ccc(C)[nH]8)[C@@H]7O)c(C)c6oc5=O)c4C)c(=O)oc3c2C)OC1(C)C` [COUMERMYCIN A1], the IC50 in the assay on SK-BR-3 came to 5000 nM; with MCF7 it was 8800 nM.

With `Cc1c(OC2CCN(C)CC2)ccc2cc(NC(=O)CCCC/C=C/CCCCC(=O)Nc3cc4ccc(OC5CCN(C)CC5)c(C)c4oc3=O)c(=O)oc12`, the IC50 turned out to be 510 nM in the assay with SK-BR-3 and 730 nM in the assay with MCF7.

In the case of `COc1cc(C(=O)Nc2cc3ccc(O[C@@H]4OC(C)(C)[C@H](OC)[C@@H](O)[C@H]4O)c(C)c3oc2=O)cc(-c2cc(C(=O)Nc3cc4ccc(O[C@@H]5OC(C)(C)[C@H](OC)[C@@H](O)[C@H]5O)c(C)c4oc3=O)ccc2OC)c1`, the IC50 was found to be 28500 nM in the assay with SK-BR-3 and 38000 nM in the assay on MCF7.

In general, IC50 refers to the midpoint of a concentration-inhibition curve.
